Laboratory results published in ChEMBL document CHEMBL4145666, “In Search of Selectivity in Inhibition of ADAM10” (ACS Med Chem Lett, 2018).
pKi: −log10 of the molar value.

Tests used:
[1] = molecular target: Disintegrin and metalloproteinase domain-containing protein 17 (Homo sapiens, UniProt P78536); experiment: Inhibition of recombinant human C-terminal His6-tagged ADAM17 (Arg215 to Asn671 residues) expressed in baculovirus infected Sf21 cells using Mca-PLAQAV-Dpa-RSSSR-NH2 as substrate by fluorescence spectrophotometric method
Sequence of Disintegrin and metalloproteinase domain-containing protein 17 (P78536 whole entry, the tested form may be a part): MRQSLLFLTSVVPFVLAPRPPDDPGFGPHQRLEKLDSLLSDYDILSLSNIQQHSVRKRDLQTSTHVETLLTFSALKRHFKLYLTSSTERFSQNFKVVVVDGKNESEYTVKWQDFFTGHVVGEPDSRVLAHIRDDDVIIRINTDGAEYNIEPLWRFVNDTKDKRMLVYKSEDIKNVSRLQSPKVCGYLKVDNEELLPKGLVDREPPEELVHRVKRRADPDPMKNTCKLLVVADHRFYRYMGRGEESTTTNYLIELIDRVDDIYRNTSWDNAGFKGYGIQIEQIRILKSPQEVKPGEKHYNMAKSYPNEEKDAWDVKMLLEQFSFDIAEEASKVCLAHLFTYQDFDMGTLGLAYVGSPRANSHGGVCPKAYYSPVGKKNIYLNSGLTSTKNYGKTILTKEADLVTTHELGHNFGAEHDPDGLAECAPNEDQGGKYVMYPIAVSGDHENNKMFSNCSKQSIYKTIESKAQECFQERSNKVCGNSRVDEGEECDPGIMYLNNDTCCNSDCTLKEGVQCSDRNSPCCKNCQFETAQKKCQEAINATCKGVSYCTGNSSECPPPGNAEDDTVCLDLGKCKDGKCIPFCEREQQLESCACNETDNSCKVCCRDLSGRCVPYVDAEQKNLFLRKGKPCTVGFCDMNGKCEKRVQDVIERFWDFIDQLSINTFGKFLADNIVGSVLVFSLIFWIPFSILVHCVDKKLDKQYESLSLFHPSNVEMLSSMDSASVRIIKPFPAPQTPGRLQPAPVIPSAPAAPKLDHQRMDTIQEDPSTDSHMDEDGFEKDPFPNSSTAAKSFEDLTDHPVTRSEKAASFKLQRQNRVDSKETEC
In short: (§1)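 Enzymes and their substrates were obtained as in earlier work, and inhibition was run by a previously reported protocol. Ki values were measured in triplicate.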

[2] = molecular target: T1, Disintegrin and metalloproteinase domain-containing protein 10 (Homo sapiens) (UniProt O14672); experiment: Inhibition of recombinant human C-terminal His10-tagged ADAM10 (Thr214 to Glu672 residues) expressed in baculovirus infected Sf21 cells at 10 uM using McaKPLGL-Dpa-AR-NH2 as substrate by fluorescence spectrophotometric method relative to control
T1 sequence (whole entry): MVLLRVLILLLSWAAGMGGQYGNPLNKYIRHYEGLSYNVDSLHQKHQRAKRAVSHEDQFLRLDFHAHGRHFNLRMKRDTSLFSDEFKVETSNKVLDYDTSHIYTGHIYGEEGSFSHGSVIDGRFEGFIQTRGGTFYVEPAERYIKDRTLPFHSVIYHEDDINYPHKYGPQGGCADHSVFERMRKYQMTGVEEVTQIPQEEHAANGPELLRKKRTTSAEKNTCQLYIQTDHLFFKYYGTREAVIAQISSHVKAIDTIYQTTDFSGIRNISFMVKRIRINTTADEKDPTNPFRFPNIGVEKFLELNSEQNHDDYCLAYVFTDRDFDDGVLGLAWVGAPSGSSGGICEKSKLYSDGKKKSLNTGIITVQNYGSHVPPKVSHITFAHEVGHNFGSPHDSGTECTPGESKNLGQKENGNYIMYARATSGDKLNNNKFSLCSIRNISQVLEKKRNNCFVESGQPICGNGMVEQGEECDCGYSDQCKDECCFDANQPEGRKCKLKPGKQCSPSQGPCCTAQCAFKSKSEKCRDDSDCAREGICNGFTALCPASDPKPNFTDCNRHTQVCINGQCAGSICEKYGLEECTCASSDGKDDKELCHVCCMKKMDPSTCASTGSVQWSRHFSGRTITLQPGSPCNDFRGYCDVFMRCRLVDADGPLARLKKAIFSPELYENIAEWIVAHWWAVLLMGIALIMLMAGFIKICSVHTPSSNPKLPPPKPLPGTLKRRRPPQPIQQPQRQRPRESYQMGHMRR
In short: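 Single inhibitor concentration of 10 μM, reported as percent inhibition. Enzymes and substrates as in earlier work, with inhibition run by a previously reported protocol.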

[3] = molecular target: Neutrophil collagenase (Homo sapiens, UniProt P22894); experiment: Inhibition of recombinant human MMP8 catalytic domain (Phe99 to Gln269 residues) expressed in Escherichia coli using McaKPLGL-Dpa-AR-NH2 as substrate by fluorescence spectrophotometric method; in short: as §1
Sequence of Neutrophil collagenase (P22894 whole entry, the tested form may be a part): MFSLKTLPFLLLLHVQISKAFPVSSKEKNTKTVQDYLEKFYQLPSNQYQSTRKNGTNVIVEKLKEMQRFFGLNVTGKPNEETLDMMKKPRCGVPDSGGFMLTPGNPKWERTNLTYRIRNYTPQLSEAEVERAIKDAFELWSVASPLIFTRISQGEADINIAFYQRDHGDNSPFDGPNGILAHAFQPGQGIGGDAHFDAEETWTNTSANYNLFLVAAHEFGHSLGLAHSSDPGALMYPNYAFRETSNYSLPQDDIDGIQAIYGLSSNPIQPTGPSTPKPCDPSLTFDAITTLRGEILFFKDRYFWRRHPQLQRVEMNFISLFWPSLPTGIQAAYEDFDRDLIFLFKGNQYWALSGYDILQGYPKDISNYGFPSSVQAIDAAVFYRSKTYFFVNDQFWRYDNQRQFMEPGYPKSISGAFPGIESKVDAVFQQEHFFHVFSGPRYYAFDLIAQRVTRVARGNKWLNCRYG

[4] = molecular target: Macrophage metalloelastase (Homo sapiens, UniProt P39900); experiment: Inhibition of recombinant human MMP12 catalytic domain using Mca-PLGL-DpaAR-NH2 as substrate by fluorescence spectrophotometric method; in short: as §1
Sequence of Macrophage metalloelastase (P39900 whole entry, the tested form may be a part): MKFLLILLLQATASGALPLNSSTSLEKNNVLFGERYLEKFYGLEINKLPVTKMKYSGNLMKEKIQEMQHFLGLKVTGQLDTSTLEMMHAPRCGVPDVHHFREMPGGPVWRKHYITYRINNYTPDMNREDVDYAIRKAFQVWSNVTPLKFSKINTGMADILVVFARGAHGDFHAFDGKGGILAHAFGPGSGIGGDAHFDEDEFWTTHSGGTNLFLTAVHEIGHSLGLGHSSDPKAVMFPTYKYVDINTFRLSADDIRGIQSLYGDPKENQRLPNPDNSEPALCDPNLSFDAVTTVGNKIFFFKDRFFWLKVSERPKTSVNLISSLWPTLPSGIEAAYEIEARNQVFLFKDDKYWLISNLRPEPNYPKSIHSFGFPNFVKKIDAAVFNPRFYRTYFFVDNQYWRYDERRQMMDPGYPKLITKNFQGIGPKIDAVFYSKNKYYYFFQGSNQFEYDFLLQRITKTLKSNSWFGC

CN1CC2(CC2)C[C@H](C(=O)NO)[C@H]1C(=O)N1CCN(c2ccc(C(F)(F)F)cn2)CC1
pKi [1]: 7.21 | inhibition [2]: 3% | pKi [3]: 8.52 | pKi [4]: 7.53
